Reference: ChEMBL document CHEMBL1127431, “Cholinergic agents structurally related to furtrethonium. 2. Synthesis and antimuscarinic activity of a series of N-[5-[(1'-substituted-acetoxy) methyl]-2-furfuryl]dialkylamines” (J Med Chem, 1994)

Tests used:
[1] = biological target: Muscarinic acetylcholine receptor M3 (Rattus norvegicus) (UniProt P08483); experiment: In vitro antimuscarinic activity against the M3 muscarinic receptor subtype in rat bladder
How it was run: (§1)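 Rat urinary detrusor strips (extratrigonal, 1 cm × 2 mm), fasted overnight, isotonic recording at 1 g resting tension; 30–45 min equilibration. Cumulative furtrethonium curves in 0.5 log-unit increments, repeated until two matched, then final curve after ≥30 min with test compound. E50 by four-parameter logistic fit; pKb = log(DR−1) − log[B], mean ± SE.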

[2] = biological target: T1, Muscarinic acetylcholine receptor M2 (Homo sapiens) (UniProt P08172); experiment: In vitro antimuscarinic activity against the M2 muscarinic receptor subtype in guinea pig atria; conditions: Cavia porcellus; target entry is the homologue from another species
T1 sequence (whole entry): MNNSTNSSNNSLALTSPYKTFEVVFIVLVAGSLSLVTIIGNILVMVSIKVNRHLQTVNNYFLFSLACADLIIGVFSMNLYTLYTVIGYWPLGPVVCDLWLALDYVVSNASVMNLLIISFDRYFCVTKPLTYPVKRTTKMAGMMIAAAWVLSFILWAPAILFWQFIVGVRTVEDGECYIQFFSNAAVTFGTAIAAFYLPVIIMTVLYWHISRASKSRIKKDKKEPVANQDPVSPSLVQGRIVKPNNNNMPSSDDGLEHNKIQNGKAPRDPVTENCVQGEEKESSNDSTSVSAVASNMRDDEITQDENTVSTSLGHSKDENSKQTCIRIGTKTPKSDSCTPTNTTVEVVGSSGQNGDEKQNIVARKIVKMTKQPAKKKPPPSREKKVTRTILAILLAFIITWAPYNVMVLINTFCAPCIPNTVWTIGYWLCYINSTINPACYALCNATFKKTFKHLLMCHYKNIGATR
How it was run: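 Guinea pig atria (both), fasted overnight, resting tension 1 g, force recorded; 30–45 min equilibration. Cumulative carbachol curves in 0.25 log-unit increments, repeated until two matched, then final curve after ≥30 min with test compound. E50 from four-parameter logistic fit; pKb = log(DR−1) − log[B], mean ± SE.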

[3] = biological target: Muscarinic acetylcholine receptor M3 (Rattus norvegicus) (UniProt P08483); experiment: In vitro antimuscarinic activity against the M3 muscarinic receptor subtype in rat ileum; format: tissue-based
How it was run: as §1, with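 “Rat longitudinal ileum segments (~2 cm),” for “Rat urinary detrusor strips (extratrigonal, 1 cm × 2 mm),”, “at 0.5” for “at 1”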

Muscarinic acetylcholine receptor M3 (Rattus norvegicus), sequence (P08483 whole entry, looked up): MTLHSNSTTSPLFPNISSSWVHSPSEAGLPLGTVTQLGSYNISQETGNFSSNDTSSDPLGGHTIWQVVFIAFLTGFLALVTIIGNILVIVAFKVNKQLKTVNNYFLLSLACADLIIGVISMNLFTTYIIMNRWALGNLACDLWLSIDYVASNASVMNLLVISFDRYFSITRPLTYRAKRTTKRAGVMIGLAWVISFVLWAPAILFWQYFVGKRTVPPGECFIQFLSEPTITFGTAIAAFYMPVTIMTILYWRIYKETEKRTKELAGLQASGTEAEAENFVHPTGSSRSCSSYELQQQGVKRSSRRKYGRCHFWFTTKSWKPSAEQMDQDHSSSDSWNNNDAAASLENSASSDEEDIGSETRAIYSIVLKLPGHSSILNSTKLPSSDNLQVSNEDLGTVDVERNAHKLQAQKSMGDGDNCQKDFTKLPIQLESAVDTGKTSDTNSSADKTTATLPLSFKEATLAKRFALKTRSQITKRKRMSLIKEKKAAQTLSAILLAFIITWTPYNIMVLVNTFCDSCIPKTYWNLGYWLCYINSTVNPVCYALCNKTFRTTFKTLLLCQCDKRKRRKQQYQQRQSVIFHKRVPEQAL

Compound	pKb [1]	pKb [2]	pKb [3]
CN(Cc1ccccc1)Cc1ccc(COC(=O)C(c2ccccc2)C2CCCCC2)o1 (stereo not given)	< 5	< 5	< 5
CN(C)Cc1ccc(COC(=O)C(c2ccccc2)c2ccccc2)o1	6.5	5.9	6.5
O=C(OCc1ccc(CN2CCC(O)CC2)o1)C(c1ccccc1)C1CCCCC1 (stereo not given)	6	< 5	6.5
CN(C)Cc1ccc(COC(=O)C2c3ccccc3-c3ccccc32)o1	5.6	4.8	5.8
O=C(OCc1ccc(CN2CCCCC2)o1)C(c1ccccc1)C1CCCCC1 (stereo not given)	5.3	< 5	6.3
CC(C)N(C)Cc1ccc(COC(=O)C(c2ccccc2)C2CCCCC2)o1 (stereo not given)	6.7	5	7
O=C(OCc1ccc(CN2CCCCC2)o1)C(c1ccccc1)c1ccccc1	6.2	< 5	6
CCCCCN(C)Cc1ccc(COC(=O)C(c2ccccc2)C2CCCCC2)o1 (stereo not given)	< 5	< 5	6.9
CN(Cc1ccc(COC(=O)C(c2ccccc2)C2CCCCC2)o1)C1CCCCC1 (stereo not given)	< 5	< 4.5	6.5
CCN(CC)Cc1ccc(COC(=O)C(c2ccccc2)C2CCCCC2)o1 (stereo not given)	6	< 5	6.7
CN(C)Cc1ccc(COC(=O)C(c2ccccc2)C2CCCCC2)o1 (stereo not given)	7.2	5.9	7.3
CCCN(C)Cc1ccc(COC(=O)C(c2ccccc2)C2CCCCC2)o1 (stereo not given)	6	< 5	6.8
CN(C)Cc1ccc(COC(=O)C(O)(C2CCCCC2)C2CCCCC2)o1	7.2	< 5	7.1
O=C(OCc1ccc(CN2CCOCC2)o1)C(c1ccccc1)C1CCCCC1 (stereo not given)	5.7	< 5	5.5
CN(C)Cc1ccc(COC(=O)C2c3ccccc3Oc3ccccc32)o1	6.6	6.5	7.1
